Source: ChEMBL document CHEMBL4373711, “Development of 3,5-Dinitrophenyl-Containing 1,2,4-Triazoles and Their Trifluoromethyl Analogues as Highly Efficient Antitubercular Agents Inhibiting Decaprenylphosphoryl-β-d-ribofuranose 2'-Oxidase” (J Med Chem, 2019)
In brackets after ≈: the same amount, converted by molar mass. Activity calls are given as the source filed them. The calls are words filed in the database; no cut-off is given here.

Columns and labels:
[1] = test system: Mycobacterium tuberculosis; assay: Antimycobacterial activity against Mycobacterium tuberculosis H37Rv CNCTC My 331/88 after 14 days; assay type: functional; details: H37Rv CNCTC My 331/88, 336 h
Method in brief: (§1)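 M. tuberculosis strains (H37Rv and clinical MDR/XDR isolates) tested by microdilution in Šula's semisynthetic medium. Compounds were dissolved in DMSO and tested at 32 to 0.03 µM in twofold steps. Inoculum was a 1.0 McFarland suspension diluted 10-3. Plates were incubated at 37 °C and read at 14 and 21 days.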

[2] = test system: Mycobacterium tuberculosis; assay: Antimycobacterial activity against Mycobacterium tuberculosis H37Rv CNCTC My 331/88 after 21 days; assay type: functional; details: H37Rv CNCTC My 331/88, 504 h; method in brief: as §1
[3] = test system: Mycobacterium avium; assay: Antimycobacterial activity against Mycobacterium avium CNCTC My 330/88 after 14 days; assay type: functional; details: CNCTC My 330/88, 336 h
Method in brief: (§2)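 M. avium was tested by microdilution in Šula's semisynthetic medium, with compounds dissolved in DMSO and serially diluted from 1000 down to 1. Inoculum was a 1.0 McFarland suspension diluted 10-5. Plates were incubated at 37 °C and read at 14 and 21 days. […] Isoniazid and rifampicin served as standards.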

[4] = test system: Mycobacterium avium; assay: Antimycobacterial activity against Mycobacterium avium CNCTC My 330/88 after 21 days; assay type: functional; details: CNCTC My 330/88, 504 h; method in brief: as §2
[5] = test system: Mycobacterium kansasii; assay: Antimycobacterial activity against Mycobacterium kansasii CNCTC My 235/80 after 7 days; assay type: functional; details: CNCTC My 235/80, 168 h
Method in brief: (§3)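 Microdilution in Šula's semisynthetic medium; compounds in DMSO at 32–0.03 µM. Inoculum from 1.0 McFarland suspension diluted 10-4. […] Isoniazid and rifampicin as reference drugs.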

[6] = test system: Mycobacterium kansasii; assay: Antimycobacterial activity against Mycobacterium kansasii CNCTC My 235/80 after 14 days; assay type: functional; details: CNCTC My 235/80, 336 h; method in brief: as §3
[7] = test system: Mycobacterium kansasii; assay: Antimycobacterial activity against Mycobacterium kansasii CNCTC My 235/80 after 21 days; assay type: functional; details: CNCTC My 235/80, 504 h; method in brief: as §3
[8] = test system: Mycobacterium kansasii; assay: Antimycobacterial activity against Mycobacterium kansasii 6509/96 after 7 days; assay type: functional; details: 6509/96, 168 h; method in brief: as §3
[9] = test system: Mycobacterium kansasii; assay: Antimycobacterial activity against Mycobacterium kansasii 6509/96 after 14 days; assay type: functional; details: 6509/96, 336 h; method in brief: as §3
[10] = test system: Mycobacterium kansasii; assay: Antimycobacterial activity against Mycobacterium kansasii 6509/96 after 21 days; assay type: functional; details: 6509/96, 504 h; method in brief: as §3
[11] = test system: Staphylococcus aureus; assay: Antibacterial activity against Staphylococcus aureus subsp. aureus ATCC 29213 CCM 4223 at highest concentration measured after 24 to 48 hrs by alamar blue dye based broth microdilution assay; assay type: functional, organism-based
[12] = test system: Staphylococcus aureus; assay: Antibacterial activity against methicillin-resistant Staphylococcus aureus subsp. aureus ATCC 43300 CCM 4750 at highest concentration measured after 24 to 48 hrs by alamar blue dye based broth microdilution assay; assay type: functional, organism-based
[13] = test system: Staphylococcus epidermidis; assay: Antibacterial activity against Staphylococcus epidermidis at highest concentration measured after 24 to 48 hrs by alamar blue dye based broth microdilution assay; assay type: functional, organism-based
[14] = test system: Enterococcus faecalis; assay: Antibacterial activity against Enterococcus faecalis ATCC 29212 CCM 4224 at highest concentration measured after 24 to 48 hrs by alamar blue dye based broth microdilution assay; assay type: functional, organism-based
[15] = test system: Escherichia coli; assay: Antibacterial activity against Escherichia coli ATCC 25922 CCM 3954 at highest concentration measured after 24 to 48 hrs by alamar blue dye based broth microdilution assay; assay type: functional, organism-based
[16] = test system: Klebsiella pneumoniae; assay: Antibacterial activity against Klebsiella pneumoniae at highest concentration measured after 24 to 48 hrs by alamar blue dye based broth microdilution assay; assay type: functional, organism-based
[17] = test system: Serratia marcescens; assay: Antibacterial activity against Serratia marcescens at highest concentration measured after 24 to 48 hrs by alamar blue dye based broth microdilution assay; assay type: functional, organism-based
[18] = test system: Pseudomonas aeruginosa; assay: Antibacterial activity against Pseudomonas aeruginosa ATCC 27853 CCM 3955 at highest concentration measured after 24 to 48 hrs by alamar blue dye based broth microdilution assay; assay type: functional, organism-based
[19] = test system: Candida albicans; assay: Antifungal activity against Candida albicans ATCC 24433 CCM 8320 at highest concentration measured after 24 to 48 hrs by alamar blue dye based broth microdilution assay; assay type: functional, organism-based
[20] = test system: Pichia kudriavzevii; assay: Antifungal activity against Candida krusei ATCC 6258 CCM8271 at highest concentration measured after 24 to 48 hrs by alamar blue dye based broth microdilution assay; assay type: functional, organism-based
[21] = test system: Candida parapsilosis; assay: Antifungal activity against Candida parapsilosis ATCC 22019 CCM 8260 at highest concentration measured after 24 to 48 hrs by alamar blue dye based broth microdilution assay; assay type: functional, organism-based
[22] = test system: Candida tropicalis; assay: Antifungal activity against Candida tropicalis ATCC 750 CCM 8264 at highest concentration measured after 24 to 48 hrs by alamar blue dye based broth microdilution assay; assay type: functional, organism-based
[23] = test system: Aspergillus fumigatus; assay: Antifungal activity against Aspergillus fumigatus ATCC 204305 at highest concentration measured after 24 to 48 hrs by alamar blue dye based broth microdilution assay; assay type: functional, organism-based
[24] = test system: Aspergillus flavus; assay: Antifungal activity against Aspergillus flavus CCM 8363 at highest concentration measured after 24 to 48 hrs by alamar blue dye based broth microdilution assay; assay type: functional, organism-based
[25] = test system: Lichtheimia corymbifera; assay: Antifungal activity against Lichtheimia corymbifera CCM 8077 at highest concentration measured after 24 to 48 hrs by alamar blue dye based broth microdilution assay; assay type: functional, organism-based
[26] = test system: Trichophyton interdigitale; assay: Antifungal activity against Trichophyton interdigitale ATCC 9533 CCM 8377 at highest concentration measured after 72 to 120 hrs by alamar blue dye based broth microdilution assay; assay type: functional

SMILES | MIC99 [1] [µM] | MIC99 [2] [µM] | MIC99 [3] [µM] | MIC99 [4] [µM] | MIC99 [5] [µM] | MIC99 [6] [µM] | MIC99 [7] [µM] | MIC99 [8] [µM] | MIC99 [9] [µM] | MIC99 [10] [µM] | Activity [11] | Activity [12] | Activity [13] | Activity [14] | Activity [15] | Activity [16] | Activity [17] | Activity [18] | Activity [19] | Activity [20] | also measured
O=[N+]([O-])c1cc(-c2nnc(SCc3ccccc3)n2Cc2ccc(Cl)cc2Cl)cc([N+](=O)[O-])c1 | 2 (≈ 1.03 µg/mL) | 2 (≈ 1.03 µg/mL) | 16 (≈ 8.26 µg/mL) | 16 (≈ 8.26 µg/mL) | 2 (≈ 1.03 µg/mL) | 4 (≈ 2.07 µg/mL) | 4 (≈ 2.07 µg/mL) | 4 (≈ 2.07 µg/mL) | 4 (≈ 2.07 µg/mL) | 4 (≈ 2.07 µg/mL) | inactive | inactive | inactive | inactive | inactive | inactive | inactive | inactive | inactive | inactive | Activity [21]: inactive; Activity [22]: inactive; Activity [23]: inactive; Activity [24]: inactive; Activity [25]: inactive; Activity [26]: inactive
O=[N+]([O-])c1cc(CSc2nnc(C3CCCCC3)n2Cc2ccccc2)cc([N+](=O)[O-])c1 | 2 (≈ 0.907 µg/mL) | 4 (≈ 1.81 µg/mL) | 250 (≈ 113 µg/mL) | 250 (≈ 113 µg/mL) | 4 (≈ 1.81 µg/mL) | 4 (≈ 1.81 µg/mL) | 4 (≈ 1.81 µg/mL) | 4 (≈ 1.81 µg/mL) | 4 (≈ 1.81 µg/mL) | 4 (≈ 1.81 µg/mL) | inactive | inactive | inactive | inactive | inactive | inactive | inactive | inactive | inactive | inactive | Activity [21]: inactive; Activity [22]: inactive; Activity [23]: inactive; Activity [24]: inactive; Activity [25]: inactive; Activity [26]: inactive
CCCCCCCCCCCc1nnc(SCc2cc([N+](=O)[O-])cc([N+](=O)[O-])c2)n1Cc1ccccc1 | 4 (≈ 2.1 µg/mL) | 4 (≈ 2.1 µg/mL) | 250 (≈ 131 µg/mL) | 250 (≈ 131 µg/mL) | 2 (≈ 1.05 µg/mL) | 4 (≈ 2.1 µg/mL) | 4 (≈ 2.1 µg/mL) | 2 (≈ 1.05 µg/mL) | 4 (≈ 2.1 µg/mL) | 8 (≈ 4.21 µg/mL) | inactive | inactive | inactive | inactive | inactive | inactive | inactive | inactive | inactive | inactive | Activity [21]: inactive; Activity [22]: inactive; Activity [23]: inactive; Activity [24]: inactive; Activity [25]: inactive; Activity [26]: inactive
O=[N+]([O-])c1cc(CSc2nnc(-c3ccccc3)n2Cc2ccc(Cl)cc2Cl)cc([N+](=O)[O-])c1 | > 32 | > 32 | 250 (≈ 129 µg/mL) | 250 (≈ 129 µg/mL) | > 32 | > 32 | > 32 | > 32 | > 32 | > 32 | inactive | inactive | inactive | inactive | inactive | inactive | inactive | inactive | inactive | inactive | Activity [21]: inactive; Activity [22]: inactive; Activity [23]: inactive; Activity [24]: inactive; Activity [25]: inactive; Activity [26]: inactive
CCCCCCCCCCCCn1c(SCc2ccccc2)nnc1-c1cc([N+](=O)[O-])cc([N+](=O)[O-])c1 | 2 (≈ 1.05 µg/mL) | 4 (≈ 2.1 µg/mL) | 250 (≈ 131 µg/mL) | 250 (≈ 131 µg/mL) | 2 (≈ 1.05 µg/mL) | 4 (≈ 2.1 µg/mL) | 4 (≈ 2.1 µg/mL) | 2 (≈ 1.05 µg/mL) | 4 (≈ 2.1 µg/mL) | 4 (≈ 2.1 µg/mL) | inactive | inactive | inactive | inactive | inactive | inactive | inactive | inactive | inactive | inactive | Activity [21]: inactive; Activity [22]: inactive; Activity [23]: inactive; Activity [24]: inactive; Activity [25]: inactive; Activity [26]: inactive
